Assay [1] addresses Aldo-keto reductase family 1 member B1 (Homo sapiens, UniProt P15121). The assay is described as follows: In vitro inhibitory activity against Aldose reductase isolated from human placenta. In outline:
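Human placental aldose reductase, partially purified (homogenized in 0.1 M K phosphate pH 7.0 with 5 mM 2-mercaptoethanol). Assay: 50 mM K phosphate pH 7.1, 0.4 M ammonium sulfate, 0.067 mM NADPH, 1.0 mM dl-glyceraldehyde, 25 °C. NADPH oxidation followed at 340 nm over 10 min.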

Assay [2] has as its system Rattus norvegicus. As to the kind of experiment: Tested in vivo for ability to inhibit sorbitol formation in the lens of a streptozotocinized rat model after oral administration at the dose of 1.0 mg/Kg. It is filed as functional. The settings on record: Lens of camera-type eye. The method, boiled down:
(§1)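 Rats made diabetic with streptozotocin 85 mg/kg iv at 0 h. Compound given by oral gavage at 4, 7 and 24 h. Lens sorbitol measured at 27 h. Reported as mean ± SEM percent inhibition of sorbitol accumulation versus untreated diabetic controls. Student's t test on absolute sorbitol levels.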

Assay [3] relates to Rattus norvegicus. As to the kind of experiment: Tested in vivo for ability to inhibit sorbitol formation in the nerve of a streptozotocinized rat model after oral administration at the dose of 1.0 mg/Kg. It is filed as functional. The method, boiled down:
(§2)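 Rats made diabetic with streptozotocin 85 mg/kg iv at 0 h. Compound given by oral gavage at 4, 7 and 24 h. Sciatic nerve sorbitol measured at 27 h. Reported as mean ± SEM percent inhibition of sorbitol accumulation versus untreated diabetic controls. Student's t test on absolute sorbitol levels.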

The subject of assay [4] is Rattus norvegicus. The assay is described as follows: Tested in vivo for ability to inhibit sorbitol formation in the nerve of a streptozotocinized rat model after oral administration at the dose of 0.25 mg/Kg. It is filed as functional. The method, boiled down:
as §2

For assay [5], the system named is Rattus norvegicus. The assay is described as follows: Tested in vivo for ability to inhibit sorbitol formation in the lens of a streptozotocinized rat model after oral administration at the dose of 0.25 mg/Kg. The class given is functional. The settings on record: Lens of camera-type eye. The method, boiled down:
as §1

Assay [6] deals with Rattus norvegicus. As to the kind of experiment: Tested in vivo for ability to inhibit sorbitol formation in the nerve of a streptozotocinizad rat model after oral administration at the dose of 1.0 mg/Kg. The class given is functional. The method, boiled down:
as §2

Assay [7] relates to Rattus norvegicus. The assay is described as follows: Tested in vivo for ability to inhibit sorbitol formation in the lens of a streptozotocinizad rat model after oral administration at the dose of 1.0 mg/Kg. The class given is functional. The settings on record: Lens of camera-type eye. In outline: as §1
Assay [8] deals with Rattus norvegicus. As to the kind of experiment: Tested in vivo for ability to inhibit sorbitol formation in the lens of a streptozotocinized rat model after oral administration at the dose of 5.0 mg/Kg. It is filed as functional. Conditions: Lens of camera-type eye. In outline: as §1
The subject of assay [9] is Rattus norvegicus. The assay is described as follows: Tested in vivo for ability to inhibit sorbitol formation in the nerve of a streptozotocinized rat model after oral administration at the dose of 5.0 mg/Kg. It is filed as functional. In outline: as §2
Assay [10] deals with Rattus norvegicus. As to the kind of experiment: Tested in vivo for ability to inhibit sorbitol formation in the lens of a streptozotocinized rat model after oral administration at the dose of 1.0 mg/kg. The class given is functional. Conditions: Lens of camera-type eye. In outline:
as §1

For assay [11], the system named is Rattus norvegicus. The assay is described as follows: Tested in vivo for ability to inhibit sorbitol formation in the nerve of a streptozotocinized rat model after oral administration at the dose of 0.1 mg/Kg. The class given is functional. In outline: as §2
Assay [12] deals with Rattus norvegicus. As to the kind of experiment: Tested in vivo for ability to inhibit sorbitol formation in the nerve of a streptozotocinized rat model after oral administration at the dose of 0.5 mg/Kg. The class given is functional. The method, boiled down: as §2
Assay [13] concerns Rattus norvegicus. As to the kind of experiment: Tested in vivo for ability to inhibit sorbitol formation in the lens of a streptozotocinized rat model after oral administration at the dose of 0.1 mg/Kg. Conditions: Lens of camera-type eye. The class given is functional. In outline: as §1
Assay [14] concerns Rattus norvegicus. The assay is described as follows: Tested in vivo for ability to inhibit sorbitol formation in the lens of a streptozotocinized rat model after oral administration at the dose of 0.5 mg/Kg. It is filed as functional. Conditions: Lens of camera-type eye. The method, boiled down:
as §1

In assay [15] the test system is Rattus norvegicus. The assay is described as follows: Tested in vivo for ability to inhibit sorbitol formation in the lens of a streptozotocinized rat model after oral administration at the dose of 1.5 mg/Kg. The class given is functional. The settings on record: Lens of camera-type eye. In outline:
as §1

For assay [16], the system named is Rattus norvegicus. As to the kind of experiment: Tested in vivo for ability to inhibit sorbitol formation in the nerve of a streptozotocinized rat model after oral administration at the dose of 0.15 mg/Kg. The class given is functional. The method, boiled down:
as §2

In assay [17] the test system is Rattus norvegicus. The assay is described as follows: Tested in vivo for ability to inhibit sorbitol formation in the nerve of a streptozotocinized rat model after oral administration at the dose of 0.75 mg/kg. The class given is functional. The method, boiled down:
as §2

Assay [18] has as its system Rattus norvegicus. As to the kind of experiment: Tested in vivo for ability to inhibit sorbitol formation in the lens of a streptozotocinized rat model after oral administration at the dose of 0.15 mg/Kg. It is filed as functional. Conditions: Lens of camera-type eye. The method, boiled down:
as §1

In assay [19] the test system is Rattus norvegicus. The assay is described as follows: Tested in vivo for ability to inhibit sorbitol formation in the lens of a streptozotocinized rat model after oral administration at the dose of 0.75 mg/Kg. The class given is functional. The settings on record: Lens of camera-type eye. In outline: as §1
Assay [20] relates to Rattus norvegicus. The assay is described as follows: Tested in vivo for ability to inhibit sorbitol formation in the nerve of a streptozotocinized rat model after oral administration at the dose of 1.5 mg/Kg. It is filed as functional. In outline: as §2

11 molecules from ChEMBL document CHEMBL1125164, “Spiro hydantoin aldose reductase inhibitors derived from 8-aza-4-chromanones” (J Med Chem, 1990) can be followed below.

Usually IC50 stands for the concentration at which inhibition is half-maximal. Read a high IC50 as lower potency. As usually defined, the inhibition in vivo is the drop in the measured response relative to a control, in per cent. As for `C[C@H]1C[C@@]2(NC(=O)NC2=O)c2cc(Cl)cnc2O1`, the IC50 in assay [1] was 3090 nM. Further, the inhibition in vivo at 1 mg/kg in assay [2] was -10.6%; in [3], -9.5%.
For `C[C@@H]1C[C@]2(NC(=O)NC2=O)c2cc(Cl)c[n+]([O-])c2O1`, half-maximal inhibition in assay [1] (IC50) required 950 nM. This counts as sub-micromolar.
Molecule `O=C1NC(=O)[C@@]2(CCOc3ncc(Cl)cc32)N1` (racemic) displayed an IC50 in assay [1] of 6450 nM. The inhibition in vivo at 1 mg/kg came out at 46.1% in assay [2] and 37% in [3].
In assay [1], `C[C@@H]1C[C@]2(NC(=O)NC2=O)c2cc(F)cnc2O1` (racemic) showed an IC50 of 1130 nM. That is a single-digit micromolar value.
`C[C@@H]1C[C@]2(NC(=O)NC2=O)c2cccnc2O1` (racemic) had an IC50 in assay [1] of 7220 nM. The inhibition in vivo at 1 mg/kg in assay [2] was determined as 33.9%; in [3], 18.2%.
Molecule `C[C@H]1C[C@]2(NC(=O)NC2=O)c2cc(Cl)cnc2O1` (racemic) registered an IC50 in [1] of 890 nM. Also, the inhibition in vivo at 0.25 mg/kg in assay [4] worked out at 12.8%; in assay [5], 31.8%.
With `C[C@@H]1C[C@]2(NC(=O)NC2=O)c2cc(Br)cnc2O1` (racemic), in assay [1], the IC50 came to 500 nM. Further, the inhibition in vivo at 1 mg/kg in assay [2] was determined as 67.4%; in [3], 72.7%.
In assay [1], `C[C@@H]1C[C@]2(NC(=O)NC2=O)c2cc(Cl)c[n+]([O-])c2O1` (racemic) displayed an IC50 of 130 nM. Further, the inhibition in vivo at 1 mg/kg in [6] is 37.6%; in assay [7], 19.9%.
In the case of `C[C@@H]1C[C@]2(NC(=O)NC2=O)c2cc(Cl)cnc2O1` (racemic; 14), in [1], the IC50 was 25 nM. Moreover, the inhibition in vivo at 5 mg/kg in assay [8] is 89%; in assay [9], 98%. For the same molecule, the inhibition in vivo at 0.25 mg/kg was 38% in assay [4] and 13% in assay [5].
Take `C[C@@H]1C[C@]2(NC(=O)NC2=O)c2cc(Cl)cnc2O1` (racemic; 16): the midpoint of inhibition in [1], the IC50, lay at 7.5 nM. In addition, the inhibition in vivo at 1 mg/kg in assay [10] was 88.2%; in [3], 87.5%. In addition, the inhibition in vivo at 0.1 mg/kg was 8.7% in assay [11] and 13.8% in [13]. The inhibition in vivo at 0.5 mg/kg in assay [12] amounted to 55.8%; in assay [14], 55.5%.
For `O=C1NC(=O)[C@@]2(CCOc3ccc(F)cc32)N1` [SORBINIL], the inhibition in vivo at 1.5 mg/kg in [15] turned out to be 73.4%; in assay [20] it was 90.9%. Moreover, the inhibition in vivo at 0.15 mg/kg in assay [16] is 29%; in [18], 12.3%. Further, the figures for the inhibition in vivo at 0.75 mg/kg in [17] and in assay [19] were 72.7% and 44.2%, respectively.
